Calls of active or inactive are those of the source. The calls are words filed in the database; no cut-off is given here.
Columns and labels:
NCI-H460 [1] = assay: Induction of Nur77 protein expression in human NCI-H460 cells at 20 nM after 3 hrs by Western blot assay; assay type: functional, cell-based
In short: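 NIH-H460 cells exposed to 20 nM glycoside for 3 h and lysed. Equal lysate amounts run on 8% SDS-PAGE and blotted to PVDF, then blocked in 5% milk/TBST for 1 h. Anti-Nur77 (1:1000) applied overnight at 4 °C, secondary antibody for 1 h, ECL detection. β-actin (1:10000) reprobe served as loading control.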

NCI-H460 [2] = assay: Induction of apoptosis in human NCI-H460 cells assessed as late apoptotic cells at 20 nM after 12 hrs by Annexin V-FITC/propidium iodide staining based flow cytometry (reference value: 2.54%); assay type: functional
In short: (§1)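 NIH-H460 cells seeded at 1 × 10^5/well and given 20 nM glycoside for 12 h. Cells trypsinized, spun at 1,500 rpm for 5 min and resuspended in Annexin V binding buffer. Annexin V-FITC stain for 15 min, then propidium iodide for 5 min. Populations quantified by FACS Calibur flow cytometry.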

NCI-H460 [3] = assay: Induction of apoptosis in human NCI-H460 cells assessed as live cells at 20 nM after 12 hrs by Annexin V-FITC/propidium iodide staining based flow cytometry (reference value: 91.81%); assay type: functional; in short: as §1
[4] = molecular target: Nuclear receptor subfamily 4immunitygroup A member 1 (Homo sapiens) (UniProt P22736); assay: Induction of Nur77 protein translocation from nucleus to cytoplasm in human NCI-H460 cells at 20 nM after 9 hrs by DAPI staining based immunofluorescence microscopic method; assay type: cell-based
Chain of Nuclear receptor subfamily 4immunitygroup A member 1 (Homo sapiens) (P22736 whole entry): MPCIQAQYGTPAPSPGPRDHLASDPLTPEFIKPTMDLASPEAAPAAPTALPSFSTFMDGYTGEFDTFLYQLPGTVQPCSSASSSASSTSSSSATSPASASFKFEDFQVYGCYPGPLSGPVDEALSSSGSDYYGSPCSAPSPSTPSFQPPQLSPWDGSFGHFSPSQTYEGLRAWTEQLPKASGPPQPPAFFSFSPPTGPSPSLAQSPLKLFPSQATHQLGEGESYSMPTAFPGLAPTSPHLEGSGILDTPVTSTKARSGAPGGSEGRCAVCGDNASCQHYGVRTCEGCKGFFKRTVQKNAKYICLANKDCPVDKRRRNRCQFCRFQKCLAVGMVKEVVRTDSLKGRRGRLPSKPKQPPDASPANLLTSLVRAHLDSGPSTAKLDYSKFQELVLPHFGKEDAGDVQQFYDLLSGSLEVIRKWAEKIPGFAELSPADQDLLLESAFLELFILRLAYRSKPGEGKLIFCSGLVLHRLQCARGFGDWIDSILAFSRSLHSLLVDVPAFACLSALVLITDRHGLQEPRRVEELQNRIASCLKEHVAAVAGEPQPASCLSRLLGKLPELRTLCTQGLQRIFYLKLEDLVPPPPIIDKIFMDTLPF
In short: (§2)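 NIH-H460 cells given 20 nM glycoside for 3, 6 and 9 h. Cells permeabilized with 0.1% Triton X-100 for 15 min and blocked in 1% BSA for 30 min. Anti-Nur77 applied at 37 °C for 1 h, then Cy3 anti-rabbit IgG for 30 min at room temperature. DAPI stained nuclei; confocal imaging scored Nur77 nuclear versus cytoplasmic location.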

[5] = molecular target: Nuclear receptor subfamily 4immunitygroup A member 1 (Homo sapiens) (UniProt P22736); assay: Induction of Nur77 protein translocation from nucleus to cytoplasm in human NCI-H460 cells at 20 nM by DAPI staining based immunofluorescence microscopic method; assay type: cell-based; details: TDE = time-dependent effect; in short: as §2
NCI-H460 [6] = assay: Induction of apoptosis in human NCI-H460 cells assessed as necrotic cells at 20 nM after 12 hrs by Annexin V-FITC/propidium iodide staining based flow cytometry (reference value: 0.93%); assay type: functional; in short: as §1
NCI-H460 [7] = assay: Cytotoxicity against human NCI-H460 cells assessed as reduction in cell viability at 50 nM after 48 hrs by MTT assay; assay type: functional, cell-based
In short: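 NIH-H460 cells (ATCC; RPMI 1640, 10% FBS, L-glutamine, penicillin/streptomycin) seeded at 3 × 10^3/well, then given medium with 50 nM glycoside for 48 h. MTT ([…]) added for 4 h at 37 °C, formazan dissolved in DMSO, absorbance at 560 nm.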

NCI-H460 [8] = assay: Induction of apoptosis in human NCI-H460 cells assessed as early apoptotic cells at 20 nM after 12 hrs by Annexin V-FITC/propidium iodide staining based flow cytometry (reference value: 4.72%); assay type: functional; in short: as §1
NCI-H460 [9] = assay: Induction of apoptosis in human NCI-H460 cells assessed as necrotic cells after 12 hrs by Annexin V-FITC/propidium iodide staining based flow cytometry (reference value: 0.93%); assay type: functional
NCI-H460 [10] = assay: Induction of apoptosis in human NCI-H460 cells assessed as live cells after 12 hrs by Annexin V-FITC/propidium iodide staining based flow cytometry (reference value: 91.81%); assay type: functional
NCI-H460 [11] = assay: Induction of apoptosis in human NCI-H460 cells assessed as late apoptotic cells after 12 hrs by Annexin V-FITC/propidium iodide staining based flow cytometry (reference value: 2.54%); assay type: functional
NCI-H460 [12] = assay: Induction of apoptosis in human NCI-H460 cells assessed as early apoptotic cells after 12 hrs by Annexin V-FITC/propidium iodide staining based flow cytometry (reference value: 4.72%); assay type: functional

SMILES: C[C@]12CC[C@H](OC3O[C@H](CO)[C@@H](O[C@@H]4O[C@H](CO)[C@H](O)[C@H](O)[C@H]4O)[C@H](O)[C@H]3O)C[C@H]1CC[C@@H]1[C@@H]2C[C@@H](O)[C@]2(C)[C@@H](C3=CC(=O)OC3)CC[C@]12O (stereo not given in full)
- Activity (NCI-H460 [1]): Active

SMILES: C[C@]12CC[C@H](OC3O[C@H](CO)[C@@H](O[C@@H]4O[C@H](CO)[C@@H](O)[C@H](O)[C@H]4O)[C@H](O)[C@H]3O)C[C@H]1CC[C@@H]1[C@@H]2C[C@@H](O)[C@]2(C)[C@@H](C3=CC(=O)OC3)CC[C@]12O (stereo not given in full)
- Activity (NCI-H460 [1]): Active

SMILES: C[C@]12CC[C@H](OC3O[C@H](CO)[C@H](O)[C@H](O)[C@H]3O)C[C@H]1CC[C@@H]1[C@@H]2C[C@@H](O)[C@]2(C)[C@@H](C3=CC(=O)OC3)CC[C@]12O (stereo not given in full)
- Activity (NCI-H460 [1]): Active

SMILES: C[C@]12CC[C@H](OC3OC[C@@H](O)[C@@H](O)[C@H]3O)C[C@H]1CC[C@@H]1[C@@H]2C[C@@H](O)[C@]2(C)[C@@H](C3=CC(=O)OC3)CC[C@]12O (stereo not given in full)
- Activity (NCI-H460 [2]): 4.58%
- Activity (NCI-H460 [3]): 83.97%
- Activity [4]: Active
- Activity [5]: Tde
- Activity (NCI-H460 [6]): 1.24%
- Activity (NCI-H460 [7]): Active
- Activity (NCI-H460 [1]): Active
- Activity (NCI-H460 [8]): 10.21%

SMILES: C[C@@H]1OC(O[C@H]2CC[C@@]3(C)[C@H](CC[C@@H]4[C@@H]3C[C@@H](O)[C@]3(C)[C@@H](C5=CC(=O)OC5)CC[C@]43O)C2)[C@H](O)[C@H](O)[C@H]1O (stereo not given in full)
- Activity (NCI-H460 [2]): 5.5%
- Activity (NCI-H460 [3]): 83.59%
- Activity [4]: Active
- Activity [5]: Tde
- Activity (NCI-H460 [6]): 1.55%
- Activity (NCI-H460 [7]): Active
- Activity (NCI-H460 [1]): Active
- Activity (NCI-H460 [8]): 9.35%

SMILES: C[C@]12CC[C@@H](O)C[C@H]1CC[C@@H]1[C@@H]2C[C@@H](O)[C@]2(C)[C@@H](C3=CC(=O)OC3)CC[C@]12O
- Activity (NCI-H460 [1]): Active

SMILES: C[C@]12CC[C@H](OC3O[C@H](CO)[C@@H](O)[C@H](O)[C@H]3O)C[C@H]1CC[C@@H]1[C@@H]2C[C@@H](O)[C@]2(C)[C@@H](C3=CC(=O)OC3)CC[C@]12O (stereo not given in full)
- Activity (NCI-H460 [7]): Active

SMILES: C[C@H]1O[C@@H](O[C@H]2[C@@H](O)C[C@H](O[C@H]3[C@@H](O)C[C@H](O[C@H]4CC[C@@]5(C)[C@H](CC[C@@H]6[C@@H]5C[C@@H](O)[C@]5(C)[C@@H](C7=CC(=O)OC7)CC[C@]65O)C4)O[C@@H]3C)O[C@@H]2C)C[C@H](O)[C@@H]1O [DIGOXIN]
- Activity (NCI-H460 [9]): 0.6%
- Activity (NCI-H460 [10]): 90.71%
- Activity (NCI-H460 [11]): 4.64%
- Activity (NCI-H460 [12]): 4.06%

SMILES: C[C@]12CC[C@@H](OC3O[C@H](CO)[C@@H](O)[C@H](O)[C@@H]3O)C[C@H]1CC[C@@H]1[C@@H]2C[C@@H](O)[C@]2(C)[C@@H](C3=CC(=O)OC3)CC[C@]12O (stereo not given in full)
- Activity (NCI-H460 [1]): Active

SMILES: C[C@H]1O[C@@H](O[C@H]2[C@@H](O)CC(O[C@H]3CC[C@@]4(C)[C@H](CC[C@@H]5[C@@H]4C[C@@H](O)[C@]4(C)[C@@H](C6=CC(=O)OC6)CC[C@]54O)C3)O[C@@H]2C)C[C@H](O)[C@@H]1O (stereo not given in full)
- Activity (NCI-H460 [1]): Active

SMILES: C[C@@H]1OC(O[C@H]2CC[C@@]3(C)[C@H](CC[C@@H]4[C@@H]3C[C@@H](O)[C@]3(C)[C@@H](C5=CC(=O)OC5)CC[C@]43O)C2)[C@@H](O)[C@H](O)[C@@H]1O (stereo not given in full)
- Activity (NCI-H460 [2]): 9.01%
- Activity (NCI-H460 [3]): 61.75%
- Activity [4]: Active
- Activity [5]: Tde
- Activity (NCI-H460 [6]): 4.21%
- Activity (NCI-H460 [7]): Active
- Activity (NCI-H460 [1]): Active
- Activity (NCI-H460 [8]): 25.02%
